Source: ChEMBL document CHEMBL1139854, “Phenalenone-type compounds from Musa acuminata var. "Yangambi km 5" (AAA) and their activity against Mycosphaerella fijiensis” (J Nat Prod, 2007)
Calls of active or inactive are those of the source. The rule behind the calls is not given here.

Columns and labels:
Type in all cases: functional
[1] = tested on: Pseudocercospora fijiensis; assay: Inhibition of Mycosphaerella fijiensis mycelial growth
[2] = tested on: Pseudocercospora fijiensis; assay: Inhibition of Mycosphaerella fijiensis mycelial growth at 50 to 100 ppm after 15 days
Summary of the method: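 Colonies (2 ± 1 mg) were taken from conidia grown 4 days on PDA. They were placed 20 per dish on PDA holding 10, 50 or 100 ppm compound added in EtOH (max 3.7%). Colony weight was taken at 7 and 15 days (10 colonies each) against EtOH-only blank medium. Run in quadruplicate and analysed by one-way ANOVA.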

[3] = tested on: Pseudocercospora fijiensis; assay: Growth inhibition of Mycosphaerella fijiensis by microtitre plate photometric assay
Summary of the method: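 Mycelial fragments came from monosporic PDA subcultures of several strains grown 15-20 days at 27 °C. They were bead-vortexed, filtered at 100 µm, counted and set to 2 × 10⁴–2 × 10⁶ fragments/mL. Cultures ran in Sabouraud broth with final 0, 5, 10, 20, 30, 40, 50 ppm at 27 °C. OD595 was read daily up to 17 days. IC50 is 50% growth inhibition versus compound-free inoculum.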

[4] = tested on: Pseudocercospora fijiensis; assay: Inhibition of Mycosphaerella fijiensis spore germination at 50 to 100 ppm
Summary of the method: (§1)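 Ascospores were exposed to compound at 10, 50 or 100 ppm for 24 h at 27 °C. Germination and germ-tube length were scored microscopically on 50-150 ascospores. Run in quadruplicate.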

[5] = tested on: Pseudocercospora fijiensis; assay: Inhibition of Mycosphaerella fijiensis spore germination; summary of the method: as §1

Row | Structure (SMILES) | Activity [1] | Activity [2] | IC50 [3] | Activity [4] | Activity [5]
1 | COc1ccc(-c2ccc3cccc4c3c2C(=O)C=C4)cc1 | Active | – | – | – | –
2 | O=C1C(O)=Cc2cccc3cccc1c23 | – | Active | 23.4 ppm | Active | –
3 | COC1=Cc2cccc3cccc(c23)C1=O | – | Active | 19.3 ppm | Active | –
4 | O=C1C=Cc2cccc3cccc1c23 | Active | Active | – | – | Active
